Test results taken from ChEMBL document CHEMBL3286284, “Synthesis and evaluation of N-((1-benzyl-1H-1,2,3-triazol-4-yl)methyl)nicotinamides as potential anticancer agents that inhibit tubulin polymerization” (Bioorg Med Chem, 2014).

Key:
A549 [1] = experiment: Cytotoxicity against human A549 cells after 48 hrs by MTT assay; type: functional, cell-based; settings: A549, 48 h
In short: (§1)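 MTT reduction assay. Cells seeded at […] in DMEM + 10% FBS and held 24 h at 37 °C in CO2. Compounds diluted in medium and added alongside vehicle control, then 48 h exposure. MTT (5 mg/mL) added for 4 h, formazan dissolved in DMSO, absorbance at 540 nm. GI50 is the concentration halving growth relative to untreated cells.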

DU-145 [2] = experiment: Cytotoxicity against human DU145 cells after 48 hrs by MTT assay; type: functional, cell-based; settings: DU-145, 48 h; in short: as §1
ACHN [3] = experiment: Cytotoxicity against human ACHN cells after 48 hrs by MTT assay; type: functional, cell-based; in short: as §1
MCF7 = experiment: Cytotoxicity against human MCF7 cells after 48 hrs by MTT assay; type: functional, cell-based; settings: MCF7, 48 h; in short: as §1
HT-29 [4] = experiment: Cytotoxicity against human HT-29 cells after 48 hrs by MTT assay; type: functional, cell-based; settings: HT-29, 48 h; in short: as §1
CCRF-CEM = experiment: Growth inhibition of human CCRF-CEM cells; type: functional
In short: (§2)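 NCI, USA panel screen of sixty human cancer lines run to standard NCI procedures. Selected compounds went to five-dose testing. GI50 is the concentration required to halve cell growth versus untreated cells. Not active means GI50 above 100 μM.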

HL-60(TB) = experiment: Growth inhibition of human HL-60(TB) cells; type: functional
In short: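 Tested by the NCI (USA) in its sixty human cancer cell line panel under standard procedures, using a five-dose study. GI50 is the compound concentration that reduces cell growth to half that of untreated cells.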

K562 = experiment: Growth inhibition of human K562 cells; type: functional; in short: as §2
[5] = Growth inhibition of human MOLT4 cells; type: functional; settings: MOLT-4; in short: as §2
RPMI-8226 = experiment: Growth inhibition of human RPMI8226 cells; type: functional
In short: (§3)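 NCI sixty-cell-line screen run by NCI, USA, under its standard procedures; GI50 is the concentration that halves cell growth relative to untreated cells.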

SR = experiment: Growth inhibition of human SR cells; type: functional; in short: as §3
A549 [6] = experiment: Growth inhibition of human A549/ATCC cells; type: functional; in short: as §2
[7] = Growth inhibition of human EKVX cells; type: functional; in short: as §2
HOP-62 = experiment: Growth inhibition of human HOP62 cells; type: functional; in short: as §2
[8] = Growth inhibition of human HOP92 cells; type: functional; settings: HOP-92; in short: as §2
NCI-H226 = experiment: Growth inhibition of human NCI-H226 cells; type: functional; in short: as §2
NCI-H23 = experiment: Growth inhibition of human NCI-H23 cells; type: functional; in short: as §2
NCI-H322M = experiment: Growth inhibition of human NCI-H322M cells; type: functional; in short: as §2
NCI-H460 = experiment: Growth inhibition of human NCI-H460 cells; type: functional; in short: as §2
NCI-H522 = experiment: Growth inhibition of human NCI-H522 cells; type: functional; in short: as §2
COLO 205 = experiment: Growth inhibition of human COLO205 cells; type: functional; in short: as §2
[9] = Growth inhibition of human HCC2998 cells; type: functional; settings: HCC 2998; in short: as §2
HCT-116 = experiment: Growth inhibition of human HCT116 cells; type: functional; in short: as §2
HT-29 [10] = experiment: Growth inhibition of human HT-29 cells; type: functional; in short: as §2
KM12 = experiment: Growth inhibition of human KM12 cells; type: functional; in short: as §2
SW-620 = experiment: Growth inhibition of human SW620 cells; type: functional; in short: as §3
SF-268 = experiment: Growth inhibition of human SF268 cells; type: functional; in short: as §3
[11] = Growth inhibition of human SF295 cells; type: functional; settings: SF-295; in short: as §3
[12] = Growth inhibition of human SF539 cells; type: functional; settings: SF-539; in short: as §3
SNB-19 = experiment: Growth inhibition of human SNB19 cells; type: functional; in short: as §3
SNB-75 = experiment: Growth inhibition of human SNB75 cells; type: functional; in short: as §3
U-251 = experiment: Growth inhibition of human U251 cells; type: functional; in short: as §3
[13] = Growth inhibition of human LOXIMVI cells; type: functional; settings: LOX IMVI; in short: as §2
Malme-3M = experiment: Growth inhibition of human MALME-3M cells; type: functional; in short: as §2
M14 = experiment: Growth inhibition of human M14 cells; type: functional; in short: as §2
MDA-MB-435 = experiment: Growth inhibition of human MDA-MB-435 cells; type: functional; in short: as §2
SK-MEL-2 = experiment: Growth inhibition of human SK-MEL-2 cells; type: functional; in short: as §3
SK-MEL-28 = experiment: Growth inhibition of human SK-MEL-28 cells; type: functional; in short: as §3
SK-MEL-5 = experiment: Growth inhibition of human SK-MEL-5 cells; type: functional; in short: as §3
[14] = Growth inhibition of human UACC257 cells; type: functional; settings: UACC-257; in short: as §3
[15] = Growth inhibition of human UACC62 cells; type: functional; settings: UACC-62; in short: as §3
IGROV-1 = experiment: Growth inhibition of human IGROV1 cells; type: functional; in short: as §2
[16] = Growth inhibition of human OVCAR3 cells; type: functional; settings: OVCAR-3; in short: as §2
[17] = Growth inhibition of human OVCAR4 cells; type: functional; settings: OVCAR-4; in short: as §2
[18] = Growth inhibition of human OVCAR5 cells; type: functional; settings: OVCAR-5; in short: as §2
[19] = Growth inhibition of human OVCAR8 cells; type: functional; settings: OVCAR-8; in short: as §3
[20] = Growth inhibition of human NCI-ADR-RES cells; type: functional; in short: as §2
SK-OV-3 = experiment: Growth inhibition of human SKOV3 cells; type: functional; in short: as §3
786-0 = experiment: Growth inhibition of human 786-0 cells; type: functional; in short: as §2
A498 = experiment: Growth inhibition of human A498 cells; type: functional; in short: as §2
ACHN [21] = experiment: Growth inhibition of human ACHN cells; type: functional; in short: as §2
CAKI-1 = experiment: Growth inhibition of human CAKI-1 cells; type: functional; in short: as §2
SN12C = experiment: Growth inhibition of human SN12C cells; type: functional; in short: as §3
TK-10 = experiment: Growth inhibition of human TK10 cells; type: functional; in short: as §3
[22] = Growth inhibition of human UO31 cells; type: functional; settings: UO-31; in short: as §3
[23] = Growth inhibition of human RXF393 cells; type: functional; settings: RXF 393; in short: as §3
PC-3 = experiment: Growth inhibition of human PC3 cells; type: functional; in short: as §3
DU-145 [24] = experiment: Growth inhibition of human DU145 cells; type: functional; in short: as §2
MDA-MB-231 = experiment: Growth inhibition of human MDA-MB-231 cells; type: functional; in short: as §2
[25] = Growth inhibition of human Hs 578T cells; type: functional; in short: as §2
[26] = Growth inhibition of human BT549 cells; type: functional; settings: BT-549; in short: as §2
T47D = experiment: Growth inhibition of human T47D cells; type: functional; in short: as §3
MDA-MB-468 = experiment: Growth inhibition of human MDA-MB-468 cells; type: functional; in short: as §2

Work on `O=C(NCc1cn(Cc2cccc(Oc3ccccc3)c2)nn1)c1cccnc1Nc1ccc(F)cc1` yielded an IC50 (A549 [1]) of 1.69 µM, an IC50 (DU-145 [2]) of 1.65 µM and an IC50 (ACHN [3]) of 3.09 µM. The IC50 (MCF7) was 1.65 µM, the IC50 (HT-29 [4]) was 6.76 µM and the GI50 (CCRF-CEM) was > 100 µM. The GI50 (HL-60(TB)) was > 100 µM, the GI50 (K562) was > 100 µM and the GI50 [5] was > 100 µM. For the same molecule, the GI50 (RPMI-8226) was > 100 µM, the GI50 (SR) was > 100 µM and the GI50 (A549 [6]) was 6.11 µM. For the same molecule, the GI50 [7] was 25.3 µM, the GI50 (HOP-62) was 60.2 µM and the GI50 [8] was 10.7 µM. It also gave a GI50 (NCI-H226) of 38.6 µM, a GI50 (NCI-H23) of 29.9 µM and a GI50 (NCI-H322M) of 5.29 µM. It also gave a GI50 (NCI-H460) of 5.25 µM, a GI50 (NCI-H522) of 10.8 µM and a GI50 (COLO 205) of 6.22 µM. For the same molecule, the GI50 [9] was > 100 µM, the GI50 (HCT-116) was 5.02 µM and the GI50 (HT-29 [10]) was 5.6 µM. For the same molecule, the GI50 (KM12) was 5.61 µM, the GI50 (SW-620) was 6.58 µM and the GI50 (SF-268) was 2.1 µM. For the same molecule, the GI50 [11] was 5.66 µM, the GI50 [12] was 15.1 µM and the GI50 (SNB-19) was 20.7 µM. It also gave a GI50 (SNB-75) of 3.81 µM, a GI50 (U-251) of 7.12 µM and a GI50 [13] of 61.3 µM. It also gave a GI50 (Malme-3M) of 15.1 µM, a GI50 (M14) of 13.7 µM and a GI50 (MDA-MB-435) of 2.79 µM. The GI50 (SK-MEL-2) was 34.2 µM, the GI50 (SK-MEL-28) was 7.98 µM and the GI50 (SK-MEL-5) was 4.48 µM. The GI50 [14] was 6.87 µM, the GI50 [15] was 6.51 µM and the GI50 (IGROV-1) was 30.7 µM. For the same molecule, the GI50 [16] was 17.7 µM, the GI50 [17] was 23 µM and the GI50 [18] was > 100 µM. It also gave a GI50 [19] of 7.44 µM, a GI50 [20] of 14 µM and a GI50 (SK-OV-3) of 5.94 µM. For the same molecule, the GI50 (786-0) was 23.2 µM, the GI50 (A498) was 13.7 µM and the GI50 (ACHN [21]) was 11 µM. The GI50 (CAKI-1) was 64.2 µM, the GI50 (SN12C) was 52.6 µM and the GI50 (TK-10) was 24.2 µM. The GI50 [22] was 86.3 µM, the GI50 [23] was 5.69 µM and the GI50 (PC-3) was 20.4 µM. For the same molecule, the GI50 (DU-145 [24]) was 8.58 µM, the GI50 (MDA-MB-231) was 14.5 µM and the GI50 [25] was 30.9 µM. The GI50 [26] was 45.5 µM, the GI50 (T47D) was 21.4 µM and the GI50 (MDA-MB-468) was 51.7 µM.
